# In ChEMBL document CHEMBL1143482, “Insecticidal anthranilic diamides: a new class of potent ryanodine receptor activators” (2005):
# Key:
# Format in all cases: functional
# Spodoptera frugiperda = test: Lethal concentration required for 50% mortality in Fall armyworm
# In short: (§1)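 Larvae exposed to multiple test rates, 16 insects per rate. Mortality scored 96 h post-infestation as percent control = (dead/total) × 100. LC50 in ppm, with confidence intervals, from Probit analysis with maximum quasi-likelihood curve fitting.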
# Periplaneta americana = test: Ability to release internal calcium stores mediated by ryanodine receptor without activation of voltage-gated calcium channel of cockroach in CMT assay
# In short: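 Embryonic Periplaneta americana neurons cultured 7–14 days on glass coverslips, loaded 30 min with Fura-2 AM (2 µM) plus 0.02% pluronic acid in saline (mM: NaCl 190, KCl 3.1, CaCl2 9.0, Tris 10.0, pH 7.2). Ratio imaging, 340/380 nm excitation, 510 nm emission, under perfusion. Caffeine 20 mM given first; only caffeine-responsive cells analysed. Test compounds applied 3 min at multiple rates (n ≥ 11).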
# Heliothis virescens = test: Lethal concentration required for 50% mortality in Tobacco budworm; in short: as §1
SMILES,LC50 (Spodoptera frugiperda),CMT (Periplaneta americana),LC50 (Heliothis virescens)
Cc1cccc(C(=O)NC(C)C)c1NC(=O)c1cc(C(F)(F)F)nn1C,29.6 µg/mL,120 µM,130 µg/mL
CC(C)NC(=O)c1cccc(Cl)c1NC(=O)c1cc(C(F)(F)F)nn1-c1ncccc1Cl,0.1 µg/mL,,0.4 µg/mL
Cc1cccc(C(=O)NC(C)C)c1NC(=O)c1ccc(C(F)(F)F)cc1,16.9 µg/mL,,> 500 µg/mL
CCc1nc(C(F)(F)F)ccc1C(=O)Nc1c(C)cccc1C(=O)NC(C)C,9.7 µg/mL,20.6 µM,77.5 µg/mL
Cc1cccc(C(=O)NC(C)C)c1NC(=O)c1cnc(C(F)(F)F)nc1C,11.6 µg/mL,,102 µg/mL
CCc1nc(C(F)(F)F)ncc1C(=O)Nc1c(C)cccc1C(=O)NC(C)C,9 µg/mL,,41 µg/mL
CCn1nc(C(F)(F)F)cc1C(=O)Nc1c(C)cccc1C(=O)NC(C)C,34.8 µg/mL,,158 µg/mL
Cc1cc(C(F)(F)F)ccc1C(=O)Nc1c(C)cccc1C(=O)NC(C)C,20.7 µg/mL,,256 µg/mL
Cc1cc(C(F)(F)F)ccc1C(=O)Nc1ccccc1C(=O)NC(C)C,27.3 µg/mL,39.3 µM,> 500 µg/mL
CC(C)NC(=O)c1cccc(Cl)c1NC(=O)c1cc(C(F)(F)F)nn1-c1ccccc1Cl,0.1 µg/mL,0.3 µM,3 µg/mL
Cc1cccc(C(=O)NC(C)C)c1NC(=O)c1cc(C(F)(F)F)nn1-c1ccccc1Cl,0.05 µg/mL,0.2 µM,3.4 µg/mL
CCNC(=O)c1cccc(C)c1NC(=O)c1ccc(C(F)(F)F)cc1C,32.8 µg/mL,,> 500 µg/mL
CC1(C)C(C=C(Cl)Cl)C1C(=O)OC(C#N)c1cccc(Oc2ccccc2)c1 (stereo not drawn) [ALPHA-CYPERMETHRIN],2.1 µg/mL,,13.5 µg/mL
Cc1cccc(C(=O)NC(C)C)c1NC(=O)c1cc(C(F)(F)F)nn1-c1ccc(Cl)cc1,> 500 µg/mL,,> 500 µg/mL
Cc1cccc(C(=O)NC(C)C)c1NC(=O)c1cnc(C(F)(F)F)nc1C(C)C,9.8 µg/mL,26.6 µM,42.3 µg/mL
CNC(=O)c1cccc(C)c1NC(=O)c1ccc(C(F)(F)F)cc1C,60.1 µg/mL,,> 500 µg/mL
Cc1cc(Cl)cc(C(=O)NC(C)C)c1NC(=O)c1cc(C(F)(F)F)nn1-c1ncccc1Cl,,0.1 µM,0.02 µg/mL
Cc1cccc(C(=O)NC(C)C)c1NC(=O)c1cc(C(F)(F)F)nn1-c1ncccc1Cl,0.1 µg/mL,0.3 µM,0.4 µg/mL
Cc1cccc(C(=O)NC(C)C)c1NC(=O)c1cc(C(F)(F)F)nn1-c1ccccc1,26 µg/mL,,354 µg/mL
Cc1cccc(C(=O)NC(C)C)c1NC(=O)c1ccc(C(F)(F)F)nc1C,20.7 µg/mL,,327 µg/mL
Cc1cc(C(F)(F)F)ccc1C(=O)Nc1cccc(C)c1C(=O)NC(C)C,77 µg/mL,,> 500 µg/mL
COC(=O)N(C(=O)N1CO[C@@]2(C(=O)OC)Cc3cc(Cl)ccc3C2=N1)c1ccc(OC(F)(F)F)cc1 [INDOXACARB],0.5 µg/mL,,1.5 µg/mL
Cc1cccc(C(=O)NC(C)C)c1NC(=O)c1ccc(C(F)(F)F)nc1C(C)C,9.6 µg/mL,,55.5 µg/mL
Cc1cccc(C(=O)NC(C)C)c1NC(=O)c1cc(C(F)(F)F)nn1C(C)C,11.1 µg/mL,,36.4 µg/mL
Cc1cccc(C(=O)NC(C)C)c1NC(=O)c1cc(C(F)(F)F)nn1-c1cccc(Cl)c1,> 500 µg/mL,,> 500 µg/mL
